This is one part of a sample in which hits are shown more often than they occur.
CHOP UPR activ: activators of apoptotic arm of unfolded protein response (CHOP). CHO-CHOP luciferase reporter, UPR activation, luminescence; percent of tunicamycin response over DMSO baseline. activation, % at 10 µM. 0.34% of 330,000 active;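 active means at 10 µM dose, activation of 40% or more, normalized to positive control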
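Assay system: CHO-CHOP cells, stable luciferase reporter of PERK-eIF2a-CHOP signalling / Buffer or medium: F12 plus 10% serum / Compound dosing: one dose, 10 µM in 0.5% DMSO / Times: 6 h compound treatment, 37 °C / Technique: luciferase luminescence / Read-out: % reporter activation, DMSO baseline versus tunicamycin full activation / Benchmarks: tunicamycin and DMSO controls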
Tb MetRS inh: Trypanosoma brucei MetRS inhibition; purified T. brucei MetRS, ATP depletion, Kinase-Glo luminescence; inhibition, % at 11.9 µM; 0.4% of 360,000 active;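 active means inhibition above a per-plate cutoff of the control wells' mean inhibition plus 3 SD, cut at about 5.5% in these data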
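Measured by: Kinase-Glo luciferase luminescence reporting remaining unconsumed ATP. Material: purified T. brucei MetRS enzyme. Doses: 11.9 µM compound single dose, 0.9% DMSO. Medium: HEPES buffer containing pyrophosphatase, BSA, spermine, DTT. Times: 15 min preincubation, 2 h reaction, all 25 °C. Reagent: methionine, ATP and bulk E. coli tRNA.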
UPR XBP1 act: activators of adaptive arm of unfolded protein response (XBP1); CHO-XBP1 luciferase reporter, IRE1-XBP1 UPR activation, luminescence; percent of tunicamycin response, DMSO as zero; activation, % at 20 µM; 0.33% of 330,000 active; AID 463104;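 active means versus positive control, 20 µM dose yields 30% or more activation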
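Test system: CHO-XBP1 luciferase reporter cells | Buffer or medium: Serum-containing F12 medium, 10% FBS | Schedule: 6 h compound exposure at 37 °C, 5% CO2 | Detection: Steady-Glo luciferase glow luminescence, 10 min after reagent addition | Read-out basis: Activation, % of tunicamycin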
V-ATPase pH: alters yeast V-ATPase proton transport. 0.37% of 350,000 active. response, % at 10 µM. S. cerevisiae, pHLuorin cytosolic pH fluorescence; in the data active means response mostly above about 7.3%, no sharp cut-off; inactive means mostly below about 5.4%; further: actives read high
CHOP inhibitor: blocks CHOP induction under ER stress; CHO-K1 CHOP-promoter luciferase, tunicamycin-induced, 15-18 h; inhibition, % at 10 µM; 3.8% of 220,000 active; AID 2732;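 active means compounds that reduced the stress-induced luciferase reporter signal by more than about 70% of percent inhibition, limit read from the data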
Hits are given with their value.

How did COc1cccc(/C=N/NC(=O)c2cc3cc([N+](=O)[O-])ccc3s2)c1O do in these assays?
Tb MetRS inh: inactive; V-ATPase pH: inactive; CHOP inhibitor: 100

Results for CCCC(NC(=S)NCC1CCCO1)C12CC3CC(CC(C3)C1)C2 (stereo not drawn) ?
CHOP UPR activ: inactive; Tb MetRS inh: inactive; UPR XBP1 act: inactive; V-ATPase pH: inactive; CHOP inhibitor: 83

What do the screens show for `Cc1ccc(S(=O)(=O)N2CCOCC2)cc1C(=O)OCC(=O)NC1CCS(=O)(=O)C1` (stereo not drawn)?
CHOP UPR activ: inactive; Tb MetRS inh: inactive; UPR XBP1 act: inactive; V-ATPase pH: inactive; CHOP inhibitor: inactive

Results for Cc1ccc(C(=O)N(CC(=O)Nc2ccc(Cl)c(Cl)c2)Cc2ccco2)cc1 ?
CHOP UPR activ: inactive; Tb MetRS inh: inactive; UPR XBP1 act: inactive; V-ATPase pH: inactive; CHOP inhibitor: inactive

What do the screens show for `Cc1ccc(N2CC(O)CSC2=Nc2ccccc2)cc1` (stereo not drawn)?
Tb MetRS inh: inactive; V-ATPase pH: inactive

How did COc1nc(-c2ccncc2)nc2ccccc12 do in these assays?
CHOP UPR activ: inactive; Tb MetRS inh: inactive; UPR XBP1 act: inactive; V-ATPase pH: inactive; CHOP inhibitor: inactive

What do the screens show for `Cn1c(=O)c2c(nc(NC3CCCCC3)n2CC(=O)C23CC4CC(CC(C4)C2)C3)n(C)c1=O`?
CHOP UPR activ: inactive; Tb MetRS inh: inactive; UPR XBP1 act: inactive; V-ATPase pH: inactive; CHOP inhibitor: 81

What do the screens show for `CCCCNC(=S)N/N=C1\C(=O)c2cccc3cccc1c23`?
CHOP UPR activ: inactive; Tb MetRS inh: inactive; UPR XBP1 act: inactive; V-ATPase pH: inactive; CHOP inhibitor: inactive

What do the screens show for `O=C(Nc1nc2ccccc2s1)C1CCCN1S(=O)(=O)c1ccc(Cl)cc1` (stereo not drawn)?
CHOP UPR activ: inactive; Tb MetRS inh: inactive; UPR XBP1 act: inactive; V-ATPase pH: inactive; CHOP inhibitor: 92

Results for Cc1cc(C=C2C(=O)c3ccccc3C2=O)c(C)n1-c1ccccc1 ?
CHOP UPR activ: inactive; Tb MetRS inh: inactive; UPR XBP1 act: inactive; V-ATPase pH: inactive; CHOP inhibitor: 84.1

What do the screens show for `O=C(Nc1ccccc1C(=O)Nc1nnc(C(F)(F)F)s1)c1ccccc1Cl`?
CHOP UPR activ: inactive; Tb MetRS inh: inactive; UPR XBP1 act: inactive; V-ATPase pH: inactive; CHOP inhibitor: 74

Results for Cc1nn(-c2ccccc2)c(C)c1/C=N/n1c(-c2ccc(C(C)(C)C)cc2)n[nH]c1=S ?
CHOP UPR activ: inactive; Tb MetRS inh: inactive; UPR XBP1 act: inactive; V-ATPase pH: inactive; CHOP inhibitor: 84

Results for Cc1nc(NC(=O)c2ccc(Cl)cc2)nc2cc3c(cc12)OCO3 ?
CHOP UPR activ: inactive; Tb MetRS inh: inactive; UPR XBP1 act: inactive; V-ATPase pH: inactive; CHOP inhibitor: inactive

What do the screens show for `CC(=O)NNC(=S)NC(=O)c1ccc(C)cc1`?
CHOP UPR activ: inactive; Tb MetRS inh: inactive; UPR XBP1 act: inactive; V-ATPase pH: inactive; CHOP inhibitor: 80

How did CC(=O)Oc1ccc(Cl)cc1CN(C(C)=O)C1CCCCC1 do in these assays?
Tb MetRS inh: inactive; V-ATPase pH: inactive

What do the screens show for `O=C(Nc1cc(Cl)cc(Cl)c1)c1ccc(Cn2c(=O)[nH]c3ccsc3c2=O)cc1`?
CHOP UPR activ: inactive; Tb MetRS inh: inactive; UPR XBP1 act: inactive; V-ATPase pH: inactive; CHOP inhibitor: 94

How did CCc1cccc2c(C(=O)Cn3nnc(-c4ccc(OC)c(OC)c4)n3)c[nH]c12 do in these assays?
CHOP UPR activ: inactive; Tb MetRS inh: inactive; UPR XBP1 act: inactive; V-ATPase pH: inactive; CHOP inhibitor: 72

What do the screens show for `O=C(O/N=C1\CCCc2ccccc21)c1ccc(F)cc1`?
CHOP UPR activ: inactive; Tb MetRS inh: inactive; UPR XBP1 act: inactive; V-ATPase pH: inactive; CHOP inhibitor: 72

How did Cc1ccc(C(=O)NC(=C(Cl)Cl)S(=O)(=O)c2ccc(Cl)cc2)cc1 do in these assays?
CHOP UPR activ: inactive; Tb MetRS inh: inactive; UPR XBP1 act: inactive; V-ATPase pH: inactive; CHOP inhibitor: 78

What do the screens show for `CCCn1c(SCC(=O)NCc2ccc(OC)cc2)n[nH]c1=O`?
CHOP UPR activ: inactive; Tb MetRS inh: inactive; UPR XBP1 act: inactive; V-ATPase pH: inactive; CHOP inhibitor: inactive

What do the screens show for `O=C(N/N=C/c1ccc(Cl)cc1)c1cc(-c2cccnc2)nc2ccccc12`?
CHOP UPR activ: inactive; Tb MetRS inh: inactive; UPR XBP1 act: inactive; V-ATPase pH: inactive; CHOP inhibitor: 84
